High-throughput results as filed in PubChem BioAssay.
The list is not random: actives were taken first. Their share in the collection is about 4%.
CHO parental Ca = ATP-evoked calcium signal inhibitors, parental CHO, primary screen, counter-screen for OX1R antagonist project, cell-based, fluorescence, Fluo-8 calcium dye; parental CHO-K1, ATP-induced calcium, Fluo-8 fluorescence; 0.63% of 330,000 active; inhibition, % at 5.6 µM;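 active means inhibition above that plate's mean sample inhibition plus 3 SD, cut at about 26% in these data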;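 further: 0% = ATP-challenged DMSO wells and 100% = DMSO wells without ATP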
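Assay system: untransfected parental CHO cell line. Also added: ATP agonist challenge. Dosing: one dose, 5.6 µM nominal. Measured by: Fluo-8 fluorescence. Read-out: % inhibition. Benchmarks: ATP wells versus no-ATP DMSO wells. Repeats: no replicates.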
TAAR1 agonist = human TAAR1 agonists, primary screen, Fluo-8 calcium fluorescence, CHO RD-HGA16 cells | Trace amine-associated receptor 1 (Homo sapiens), Q96RJ0 | activation, % at 3 µM | vehicle wells 0%, saturating PEA agonist 100% | AID 624467, 2012 | 0.99% of 360,000 active;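 active means activation above the mean activation of all test compounds in the run plus 3 SD, cut at about 38% in these data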
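System: CHO-derived RD-HGA16 cells with stable Gα16 and human TAAR1 / Times: 17-24 h plating, Fluo-8 75 min 37 °C, 30 min RT / Technique: calcium-sensitive Fluo-8 signal, excitation 470-495, emission 515-575 nm / Measure: % activation relative to PEA EC100 response / Benchmarks: DMSO and PEA EC100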
OX1R antag-1 = antagonists of human orexin 1 receptor (OX1R); Orexin/Hypocretin receptor type 1 (Homo sapiens), O43613; OX1R-expressing cells, FRET antagonist read-out; inhibition, % at 6.6 µM; 1.8% of 330,000 active; AID 485270, 2010; in the data active means inhibition mostly above about 38%, no sharp cut-off; inactive means mostly below about 40%;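 further: 0% = agonist challenge alone and 100% = reference antagonist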
TAAR1 antagonist = human TAAR1 antagonists, primary screen, Fluo-8 calcium fluorescence, CHO RD-HGA16 cells. inhibition, % at 3 µM. AID 624466, 2012. antagonist. Trace amine-associated receptor 1 (Homo sapiens), Q96RJ0. 1.5% of 360,000 active;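 active means inhibition above a per-plate cutoff, the mean inhibition of test compounds on that plate plus 3 SD, cut at about 49% in these data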;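 further: 0% = DMSO plus EC80 beta-PEA response and 100% = DMSO alone without agonist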
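System: RD-HGA16 CHO cells with stable hTAAR1 and Gα16 | Probe or stimulus: EC80 β-phenethylamine stimulus | Dosing: 3 µM, single point | Times: Dye loading 75 min at 37 °C, then 30 min room temperature | Measured by: Fluo-8 calcium-sensitive fluorescence | Read-out basis: % inhibition of agonist calcium response | Replicates: n of 1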
OX1R antag-2 = OX1R (HCRTR1) antagonists, primary screen, fluorescence, CHO/OX1R cells, Fluo-8 calcium, orexin A; 0.43% of 330,000 active; Fluo-8 calcium fluorescence; inhibition, % at 5 µM; AID 434989, 2010;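 active means inhibition above its plate's threshold, mean inhibition of all tested compounds on the plate plus 3 SD, cut at about 37% in these data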;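 further: 0% = orexin A challenge wells and 100% = SB-334867-A antagonist wells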
NTR1 agonist = agonists of human NTR1, primary screen, imaging, U2OS cells, beta-arrestin-GFP, high content; activation, % at 20 µM; AID 493036, 2011; 0.17% of 330,000 active; NTR1-U2OS beta-arrestin-GFP spot imaging, agonist mode;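 active means activation at or above 40% of the spot to cytoplasm intensity ratio, with at least 20 cells analyzed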;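 further: 0% = DMSO without peptide and 100% = 100 nM NTR1 peptide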
Target sequence (P30989 whole entry, looked up): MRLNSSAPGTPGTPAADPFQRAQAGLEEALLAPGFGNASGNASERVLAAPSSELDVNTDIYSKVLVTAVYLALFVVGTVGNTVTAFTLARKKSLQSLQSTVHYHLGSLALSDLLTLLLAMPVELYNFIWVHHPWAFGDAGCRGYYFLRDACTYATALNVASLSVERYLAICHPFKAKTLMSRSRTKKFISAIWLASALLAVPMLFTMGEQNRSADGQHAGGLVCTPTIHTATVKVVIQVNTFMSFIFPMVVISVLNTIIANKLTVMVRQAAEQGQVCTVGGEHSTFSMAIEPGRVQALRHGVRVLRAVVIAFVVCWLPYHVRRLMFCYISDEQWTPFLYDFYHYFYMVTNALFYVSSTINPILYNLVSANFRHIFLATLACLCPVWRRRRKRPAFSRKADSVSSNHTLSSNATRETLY
Starred values were filed as active, the others as inactive; / = no result given.

SMILES | CHO parental Ca | TAAR1 agonist | OX1R antag-1 | TAAR1 antagonist | OX1R antag-2 | NTR1 agonist
COc1ccc(OC)c(NC(=O)CCNS(=O)(=O)c2cccc3nsnc23)c1 | -6 | 9 | 46 | -11 | -25 | 1
C=C1CCN(c2ccc(C(=O)O)cc2[N+](=O)[O-])CC1 | -6 | / | 70* | / | -15 | 0
O=C(NCC1CCCN1S(=O)(=O)c1cccs1)c1cccc(Cl)c1 (stereo not given) | -23 | 3 | 53* | -15 | -12 | 0
Cc1ccnc(NC(=O)COc2ccc3oc4c(c3c2)CCCC4)c1 | -33 | 13 | 54* | 26 | 7 | 4
COC(=O)[C@]12C[C@H](CC(=O)NCCC(C)C)C(=O)N(CCC3=CCCCC3)C1=C[C@H](COCc1ccccc1)O[C@@H]2C | / | 0 | / | -16 | / | /
COc1ccc(C)cc1NC(=O)COC(=O)c1c(C)nn(-c2ccccc2)c1C | -1 | 2 | 30* | 18 | 37 | 2
O=C(C[C@H]1CC[C@H]2[C@@H](COC[C@@H](O)CN2Cc2cc(F)ccc2F)O1)NCc1ccc(Cl)cc1 | / | 3 | / | 2 | / | /
COc1ccc(NC(=O)CN(C)S(=O)(=O)c2ccc(Cl)cc2)cn1 | -9 | -1 | 5 | -24 | -1 | -3
CN(CC(=O)Nc1cccc(F)c1)CC(=O)N(C)CC(=O)Nc1ccccc1Br | -26 | 1 | 6 | -7 | -37 | 0
O=C(O)c1ccc2c(c1)S(=O)(=O)c1cc(Cl)ccc1C2=O | -8 | 6 | 32* | -1 | -9 | -1
Cc1ccc2nc3c(cc(C(=O)NC4CCCC4)c(=N)n3C3CCCCC3)c(=O)n2c1 | -9 | 0 | 21 | -20 | 0 | 16
COc1ccc([C@H]2CC(=O)C=C(c3ccc(F)cc3OCc3ccccc3)C2)cc1 | 0 | 17 | -1 | 52* | 29 | 3
COc1ccc(NC(=S)N(CCCN2CCCC2)Cc2cccn2Cc2ccc(Cl)cc2)cc1Cl | 5 | 40* | 11 | 36 | -4 | 18
CC(C)CCSc1cc(NCCO)c([N+](=O)[O-])c2nonc12 | -8 | 5 | 54 | -16 | -21 | 7
CC(NS(=O)(=O)c1ccc2c(c1)C(C)(C)C(=O)N2C)c1ccccc1 (stereo not given) | -10 | 2 | 10 | -14 | -19 | 3
COc1ccc2c(Cn3cnc4cc([N+](=O)[O-])ccc4c3=O)cc(=O)oc2c1 | 6 | / | 11 | / | 2 | 8
CC(=O)c1c(O)cc2c3c1OC(C)(C)C1CCC(C)(CC31)O2 (stereo not given) | / | 8 | / | 52* | / | /
CC(=O)Nc1ccc(S(=O)(=O)NNC(=O)c2ccc([N+](=O)[O-])cc2)cc1 | -9 | -1 | 19 | -6 | -15 | 1
O=C(CSCC(=O)N1CCCCC1)Nc1nc(-c2ccc(Cl)s2)cs1 | 30* | 1 | 20 | 54* | -13 | 6
COc1ccc(OC)c(CN2CCN(c3ccc(S(=O)(=O)N4CCCC4)cn3)CC2)c1 | -13 | 5 | 2 | -20 | -31 | 2
CC[n+]1ccccc1/C=C/c1ccc(N(C)C)cc1 | / | 9 | / | 14 | / | /
O=C1[C@H](Oc2ccccc2)[C@@H](c2ccncc2)N1c1ccncc1 | -9 | 2 | 8 | -6 | -1 | 0
Cc1ccc([C@@H]2CC=C(C(=O)O)[C@H](c3ccc(F)cc3)N2S(=O)(=O)c2ccc(C)cc2)cc1 | -16 | 0 | 70* | 11 | 1 | 4
Cc1cc(NC(=O)CSc2nnc(-c3ccc([N+](=O)[O-])cc3)o2)no1 | 5 | 3 | 59* | -12 | -9 | 0
CSC1=Nc2ccccc2N=C(N2CCCC2)C1 | / | 0 | / | 0 | / | /
SMILES | CHO parental Ca | TAAR1 agonist | OX1R antag-1 | TAAR1 antagonist | OX1R antag-2 | NTR1 agonist
Cc1ccc(S(=O)(=O)N2[C@@H](c3ccc(Br)cc3)C(C(=O)O)=CC[C@H]2c2cccs2)cc1 | -11 | -1 | 14 | 8 | -8 | 2
COc1cccc2sc(Nc3nc(-c4ccccn4)cs3)nc12 | 45* | / | 114* | / | 102* | 11
O=C1c2ccccc2[C@@H]2C[C@@H](O)[C@H](Nc3cccc(C(F)(F)F)c3)CCN12 | -15 | 5 | 12 | 21 | -19 | 1
CCn1nc(C(=O)N2CCN(Cc3nc4ccccc4s3)CC2)c2ccccc2c1=O | -9 | 33 | 12 | 57* | -20 | 2
Cc1cccc(NC(=O)c2cccc(NS(=O)(=O)c3ccc(Cl)cc3)c2)c1 | 4 | / | 36 | / | 1 | 2
CC(C)(C)OC(=O)C[C@@H]1C/C=C\C[C@@H](CC(=O)N(CCO)Cc2ccccc2)C(=O)N[C@@H](c2ccccc2)COC1=O | -17 | 15 | 12 | 49* | -41 | 4
O=S(=O)(Nc1nc2ccccc2nc1Cl)c1cccc(C(F)(F)F)c1 | 6 | 2 | 50* | -5 | -17 | 1
O=C(Nc1ccc(S(=O)(=O)N2CCOCC2)cc1)c1cc(-c2ccccc2O)n[nH]1 | -12 | 19 | -5 | 54* | -3 | 1
CC(C)c1ccc(OCC(=O)Nc2ccc3oc(=O)ccc3c2)cc1 | 12 | 3 | 10 | 43 | -9 | 2
CCN(CC)c1ccc2c(Cl)c(Br)c(=O)oc2c1 | 81* | / | 9 | / | 90* | -4
COC(=O)[C@]12C[C@H](CC(=O)N3CCOCC3)C(=O)N(Cc3ccc4c(c3)OCO4)C1=C[C@H](COCc1ccccc1)O[C@@H]2C | / | 4 | / | -18 | / | /
CCOC(=O)CNC(=O)CSc1ncnc2c1cnn2-c1ccc(Cl)cc1 | -4 | 14 | 18 | -10 | -19 | -2
COCCn1c(SCC(=O)N2CCCCC2)nc2c(c1=O)SC(C)C2 (stereo not given) | 100* | -1 | 15 | 7 | -21 | 2
CCOC(=O)Cn1c(COc2ccccc2OC)[n+](C)c2ccccc21 | -8 | 0 | 6 | 8 | -18 | -2
c1ccc(Nc2nc(-c3ccccc3)ns2)cc1 | -3 | 9 | 49* | 17 | -13 | 1
COc1ccc(NC(C)=O)cc1S(=O)(=O)NC(C)c1ccc(-n2ccnc2)cc1 (stereo not given) | 6 | 4 | 7 | -1 | -9 | -1
COc1cccc(C2Nc3ccccc3C(=O)N2c2ccc(F)cc2)c1O (stereo not given) | -6 | 2 | -11 | -10 | -8 | 0
